Compound activity from PubChem BioAssay.
Rows were chosen to be rich in hits. Some 1.7% of all compounds tested hit in one or more screens of this group.
SR-BI DiI inh – blocks mouse SR-BI lipid uptake from DiI-HDL. inhibition, % at 12.5 µM. Q61009. 320,000 tested, 0.96% active. ldlA[mSR-BI] CHO cells, DiI-HDL uptake fluorescence, 3 h;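 active means mean replicate inhibition of at least 70% and a set share of replicates each scoring 70 or more; inconclusive means meets just one of the two criteria; inactive means fails both criteria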;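 further: 0% = median of neutral control wells and 100% = median of positive control wells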
SR-BI DiI-HDL act – SR-BI HDL lipid transfer activation. CHO ldlA[mSR-BI] cells, DiI-HDL uptake fluorescence, 3 h; 100 = double the neutral-control signal. activation, % at 12.5 µM. 320,000 tested, 0.096% active;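 active means mean replicate activation of at least 60% and every replicate at or above 60%; inconclusive means mean or all-replicate condition met, but not both; inactive means mean below 60% and not all replicates reaching 60%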;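 further: 0% = median plate neutral-control signal and 100% = twice that signal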
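system = CHO ldlA[mSR-BI] cells, LDL receptor-null, SR-BI overexpressing | medium = Ham's F12 with 0.5% BSA, HEPES 25 mM, pH 7.4 | probe or stimulus = DiI-HDL 10 µg/mL | compound dosing = single-point compound dose | incubation = compound exposure 3 h, 37 °C | technique = DiI fluorescence, bottom read | read-out = cell-associated DiI fluorescence as measure of HDL uptake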
NTR1 ag – activates human neurotensin receptor 1; AID 493036; P30989; activation, % at 20 µM; 330,000 tested, 0.17% active; NTR1-U2OS beta-arrestin-GFP spot imaging, agonist mode;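 active means activation at or above 40% of the spot to cytoplasm intensity ratio, with at least 20 cells analyzed; inconclusive means wells under 20 cells, flagged as cytotoxic or low count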;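 further: 0% = DMSO without peptide and 100% = 100 nM NTR1 peptide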
Target sequence (P30989 whole entry, looked up): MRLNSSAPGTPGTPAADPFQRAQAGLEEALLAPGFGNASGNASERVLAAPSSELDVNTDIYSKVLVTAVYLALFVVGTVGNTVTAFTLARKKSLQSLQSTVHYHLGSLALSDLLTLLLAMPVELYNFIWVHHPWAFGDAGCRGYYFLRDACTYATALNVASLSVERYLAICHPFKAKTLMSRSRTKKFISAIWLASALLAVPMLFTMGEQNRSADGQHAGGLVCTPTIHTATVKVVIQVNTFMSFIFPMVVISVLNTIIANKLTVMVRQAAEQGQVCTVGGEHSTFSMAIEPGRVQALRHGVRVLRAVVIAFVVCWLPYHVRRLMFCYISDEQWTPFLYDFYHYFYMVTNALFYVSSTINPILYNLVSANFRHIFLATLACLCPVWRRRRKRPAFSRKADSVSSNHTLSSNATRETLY
CaV13 ICDI inh – Disruptors of the CACNA1D IQ motif to Ca2+-dependent inactivation inhibitor domain association, primary screening, Förster resonance energy transfer in intact living …. HEK cells, CFP/YFP FRET ICDI-IQ, plate reader, 10 min; percent FRET-ratio fall versus neutral wells. inhibition, % at 12.3 µM. 340,000 tested, 0.098% active;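 active means mean replicate inhibition of at least 30% and at least 1% of replicates passing that level; inconclusive means only one of the two criteria is met; inactive means neither criterion is met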;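 further: 0% = median of the neutral control wells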
V-ATPase pHluor – yeast V-ATPase proton transport regulation by pHLuorin. S. cerevisiae, pHLuorin cytosolic pH fluorescence. response, % at 10 µM. 350,000 tested, 0.37% active; in the data active means response mostly above about 7.3%, no sharp cut-off; inactive means mostly below about 5.4%; further: actives read high
Vif imaging – inhibitors of HIV Vif; 340,000 tested, 0.35% active; AID 602346; HEK293T cells, Vif self-association by quenched fluorescence, imaging, 24 h; inhibition, % at 7.49 µM; in the data active means inhibition above about 50%, passing the limit was not always enough; inconclusive means no clear call, values can overlap the other calls; inactive means below about 31%
* hit, by the source's call.

Screening COc1cc(NC(=O)c2ccccc2)c(OC)cc1NC(=O)CN1C(=O)NC2(CCCCC2)C1=O returned SR-BI DiI inh 77*, SR-BI DiI-HDL act -77, NTR1 ag 2, CaV13 ICDI inh -5 and V-ATPase pHluor -2.
For CC(=O)N1c2ccc(S(=O)(=O)NCC3CCC(C(=O)Nc4cc(C)ccn4)CC3)cc2CC1C (stereo not given) the results were SR-BI DiI inh 28, SR-BI DiI-HDL act -28, NTR1 ag 3, CaV13 ICDI inh -5, V-ATPase pHluor -1 and Vif imaging -17.
For O=C(N/N=C/c1ccc(-c2ccccc2Cl)o1)c1ccccc1 the results were SR-BI DiI inh 23, SR-BI DiI-HDL act -23, NTR1 ag 6, CaV13 ICDI inh -6, V-ATPase pHluor -2 and Vif imaging -14.
Screening O=C(Nc1cccc(NC(=O)c2ccco2)c1)c1ccc([N+](=O)[O-])cc1 returned SR-BI DiI inh 82*, SR-BI DiI-HDL act -82, NTR1 ag 0, CaV13 ICDI inh 10, V-ATPase pHluor 1 and Vif imaging -1.
Screening Cc1ccc(NC(=O)COC(=O)c2ccco2)cc1S(=O)(=O)N1CCOCC1 returned SR-BI DiI inh -23, SR-BI DiI-HDL act 23, NTR1 ag 0, CaV13 ICDI inh -3, V-ATPase pHluor -4 and Vif imaging 0.
O=[N+]([O-])c1ccc(O)c(/C=N/NC(=S)Nc2ccc(Cl)cc2Cl)c1 was read as SR-BI DiI inh 105*, SR-BI DiI-HDL act -105, NTR1 ag 10, CaV13 ICDI inh -3, V-ATPase pHluor 3 and Vif imaging -5.
For Cc1cc(S(=O)(=O)c2ccc([N+](=O)[O-])cn2)ccc1Br the results were SR-BI DiI inh -5, SR-BI DiI-HDL act 5, NTR1 ag 4, CaV13 ICDI inh -2, V-ATPase pHluor 8.7* and Vif imaging -11.
CCOC(=O)C1=C(CN2CCN(c3ccc(F)cc3)CC2)NC(=O)NC1c1cccs1 (stereo not given) was read as SR-BI DiI inh 78*, SR-BI DiI-HDL act -78, NTR1 ag 2, CaV13 ICDI inh -5, V-ATPase pHluor 1 and Vif imaging 8.
For O=C(NC(=S)NCc1ccccc1)c1ccccc1 the results were SR-BI DiI inh -65, SR-BI DiI-HDL act 65*, NTR1 ag 2, CaV13 ICDI inh -5 and Vif imaging 0.
CCOCCn1c(=NC(=O)/C=C/c2ccccc2Cl)sc2cc(NC(C)=O)ccc21 was read as SR-BI DiI inh 71*, SR-BI DiI-HDL act -71, NTR1 ag 0, CaV13 ICDI inh -3, V-ATPase pHluor -19 and Vif imaging -2.
CC(=NNC(=O)c1cc(C)oc1C)c1ccc(Br)s1 was read as SR-BI DiI inh -3, SR-BI DiI-HDL act 3, NTR1 ag 0, CaV13 ICDI inh -3, V-ATPase pHluor 4 and Vif imaging 52*.
For N#Cc1c(NC(=O)CN2CCN(C(=O)c3ccco3)CC2)sc2c1CCCCC2 the results were SR-BI DiI inh 83*, SR-BI DiI-HDL act -83, NTR1 ag 2, CaV13 ICDI inh -5, V-ATPase pHluor 0 and Vif imaging -11.
CC(C)[C@H](NC(=O)CC1CCCC1)C(=O)N1CCC[C@H]1C(=O)NCc1ccccc1 was read as CaV13 ICDI inh -9.
For CCCCNc1c(-c2ccc(OC)c(SC(C)CC)c2)nc2cc(C)ccn12 (stereo not given) the results were SR-BI DiI inh 45, SR-BI DiI-HDL act -45, NTR1 ag 6, CaV13 ICDI inh -5, V-ATPase pHluor 1 and Vif imaging -4.
`CCOC(=O)C1=C(CN2CCOCC2)NC(=O)NC1c1cc(C)ccc1C` (stereo not given) gave SR-BI DiI inh 12, SR-BI DiI-HDL act -12, NTR1 ag 0, CaV13 ICDI inh -5, V-ATPase pHluor -1 and Vif imaging -3.
CNc1nc(-c2ccc3c(c2)CCN3S(=O)(=O)c2ccccc2)c(C)s1 was read as SR-BI DiI inh 26, SR-BI DiI-HDL act -26, NTR1 ag -1, CaV13 ICDI inh -16, V-ATPase pHluor 0 and Vif imaging -3.
For COc1cc(OC)cc(C(=O)NC(C(=O)Nc2ccc3nc(C)sc3c2)C(C)C)c1 (stereo not given) the results were SR-BI DiI inh 9, SR-BI DiI-HDL act -9, NTR1 ag 0, CaV13 ICDI inh -3, V-ATPase pHluor 2 and Vif imaging 3.
Screening CC(NC(=O)C(CC(=O)OC(C)(C)C)NC(=O)OC(C)(C)C)C(N)=O (stereo not given) returned SR-BI DiI inh -7, SR-BI DiI-HDL act 7, NTR1 ag -2, CaV13 ICDI inh -4, V-ATPase pHluor -1 and Vif imaging 55*.
CCOC(=O)C1CCN(C(=O)C2CCN(S(=O)(=O)c3ccc4ccccc4c3)CC2)CC1 was read as SR-BI DiI inh -7, SR-BI DiI-HDL act 7, NTR1 ag -1, CaV13 ICDI inh -7 and V-ATPase pHluor -5.
Screening COc1cc(OC)c(-c2nc3ccccc3s2)cc1OC returned SR-BI DiI inh 71*, SR-BI DiI-HDL act -71, NTR1 ag 10, CaV13 ICDI inh -5, V-ATPase pHluor 2 and Vif imaging -14.
For CCC1COC(c2cccn2Cc2ccc(Cl)cc2)=N1 (stereo not given) the results were SR-BI DiI inh -2, SR-BI DiI-HDL act 2, NTR1 ag 2, CaV13 ICDI inh -6, V-ATPase pHluor 1 and Vif imaging 13.
Screening COc1cc(/C=C/C(=O)Nc2ccncc2)cc(OC)c1OC returned SR-BI DiI inh 36, SR-BI DiI-HDL act -36, NTR1 ag 0, CaV13 ICDI inh -5, V-ATPase pHluor 2 and Vif imaging 0.
`CCc1nnc(NC(=O)CCc2ccc(C)o2)s1` gave SR-BI DiI inh -28, SR-BI DiI-HDL act 28, NTR1 ag 3, CaV13 ICDI inh -3, V-ATPase pHluor 4 and Vif imaging 0.
`CCc1cccc2c(C(=O)COC(=O)/C=C/c3ccc(O)c(OC)c3)c[nH]c12` gave SR-BI DiI inh 76*, SR-BI DiI-HDL act -76, NTR1 ag 10, CaV13 ICDI inh -4, V-ATPase pHluor 0 and Vif imaging -11.
For Cc1cc(N2CCN(S(=O)(=O)c3ccc(Cl)cc3)CC2)c2ccccc2n1 the results were SR-BI DiI inh 3, SR-BI DiI-HDL act -3, NTR1 ag 21, V-ATPase pHluor -6 and Vif imaging -17.
O=C(c1ccccc1)c1ccc(C(=O)O)c(C(=O)O)c1 was read as SR-BI DiI inh 7, SR-BI DiI-HDL act -7, CaV13 ICDI inh -3, V-ATPase pHluor -2 and Vif imaging -5.
C=CCNc1nc(-c2cccc(OC)c2O)nc2ccccc12 was read as SR-BI DiI inh 76*, SR-BI DiI-HDL act -76, NTR1 ag 6, CaV13 ICDI inh -3, V-ATPase pHluor -1 and Vif imaging -25.
For Cc1cccc(C)c1NC(=O)C1(C)CN(S(C)(=O)=O)CC(=O)N1Cc1cccc(F)c1 (stereo not given) the results were CaV13 ICDI inh -11.
